APP 5'UTR act: activators of APP 5'UTR luciferase reporter, primary screen, SH-SY5Y cells | SH-SY5Y APP 5'UTR luciferase reporter, luminescence; zero percent = DMSO vehicle wells | activation, % at 2 µM | 190,000 compounds, 1% hits | AID 1276, 2008;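 active = activation above a set limit, based on mean plus 3 SD of controls, cut at about 140% in these data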
STAT3 inh: IL-6 driven STAT3 reporter inhibitors, primary screen, U3A cells, luciferase, luminescence, MLSCN library | IL-6 STAT3-luciferase reporter; host cell line lacks STAT1 | inhibition, % at 5.5 µM | 190,000 compounds, 0.89% hits | AID 862, 2007;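 active = inhibition above the mean inhibition across all screened compounds plus 3 SD, cut at about 44% in these data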;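 also: 0% = DMSO only wells and 100% = 100 µM nifuroxazide control wells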
NF-kB neuron act: activators of NF-kB expression in neurons, primary screen, cell-based, HTS | human neuronal cells, NF-kB reporter expression; stronger effect = higher value | fold change at 12.5 µM | 190,000 compounds, 1.6% hits; in the data active = fold change above about 3.3
STAT1 act-1: STAT1 signaling activators, primary screen, cell-based, HTS, luciferase reporter; NIH 3T3 STAT1-luciferase reporter, IFN-gamma, luminescence; 100% = IFN-gamma alone, no compound; activation (% of control), % at 5.5 µM; 200,000 compounds, 2.6% hits;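 active = activation above the screen-wide mean activation plus 3 SD, cut at about 130% in these data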;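 also: raw ratio to IFN-gamma control signal so 100% means no change and 0% no light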
STAT1 inh: STAT1 signaling inhibitors, primary screen, cell-based, HTS, luciferase reporter; NIH 3T3 STAT1-luciferase reporter, IFN-gamma, luminescence; inhibition, % at 5.5 µM; 200,000 compounds, 0.35% hits;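 active = inhibition above a set limit, the mean inhibition across all tested compounds plus 3 SD, cut at about 34% in these data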;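 also: 0% = IFN-gamma with DMSO and 100% = IFN-gamma with 300 µM nifuroxazide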
STAT3 act-1: IL-6 driven STAT3 reporter potentiators, primary screen, U3A cells, luciferase, luminescence, MLSCN library | IL-6 STAT3-luciferase reporter; 100% = signal with IL-6 EC80 alone | activation (% of control), % at 5.6 µM | 190,000 compounds, 0.91% hits | AID 871, 2007;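 active = activation above the screen-wide mean of compound activation plus 3 SD, cut at about 130% in these data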;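 also: 0% = background luminescence of wells with medium and substrate only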
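Material: human STAT1-deficient U3A cells with stable STAT3-luciferase reporter / Probe or stimulus: IL-6 stimulus at 33 ng/mL final / Schedule: 1 h compound pre-exposure, 6 h IL-6 stimulation, 37 °C / Technique: luminescence / Read-out basis: percent of IL-6-only median luminescence / Control set: IL-6-only high control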
STAT3 act-2: STAT3 reporter potentiators, retest of hits, confirmation, U3A cells, luciferase, luminescence; IL-6 potentiation; U3A cells lack STAT1; 100 means same as IL-6 alone; shares compounds with STAT3 act-1; potentiation (% of control), % at 5.7 µM; 1,200 compounds, 64% hits; AID 1267, 2008;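 active = percent activation of the STAT3 luciferase reporter above a set limit taken from the earlier primary screen, cut at about 130% in these data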;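 also: 0% = background signal of medium plus substrate and 100% = median of IL-6 with DMSO wells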
NFkB act 2: NF-kB reporter activators in human cells, counter-screen for STAT3 activator project; activation (% of control), % at 5.7 µM; NF-kappaB reporter activation; 1,200 compounds, 11% hits; shares compounds with STAT3 act-1; in the data active = activation above about 120%;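 also: reporter induced by TNF-alpha stimulation; 100% = median of stimulated DMSO wells and 0% = no signal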
STAT1 act-2: STAT1 reporter activators, IFN-gamma induced, counter-screen for STAT3 activator project, cell-based, NIH 3T3, luciferase luminescence. NIH 3T3 STAT1-luciferase reporter. AID 1318, 2008. activation (% of control), % at 5.7 µM. shares compounds with STAT3 act-1. 1,200 compounds, 13% hits;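 active = activation above the solvent-only control well mean plus 3 SD, set per screening run, cut at about 120% in these data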;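 also: 100% = IFN-gamma with DMSO median signal so 100% means no change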
* marks the source's active call; other numbers are inactive results. Only some compounds are listed: those with a hit (about 5.1% of all), similar ones and a draw of the others.

Results for Cc1ccc(C(=O)Nc2nccs2)cc1 ?
APP 5'UTR act: 90.6; STAT3 inh: -53.5; NF-kB neuron act: 3.54*; STAT1 act-1: 106.0; STAT1 inh: -5.7; STAT3 act-1: 144.3*; STAT3 act-2: 165.1*; NFkB act 2: 117.5; STAT1 act-2: 128.0*

What do the screens show for `CCCC(=O)Nc1nn(C)c2nc3c(C)cccc3cc12`?
APP 5'UTR act: 2.3; STAT3 inh: 2.2; NF-kB neuron act: 0.98; STAT1 act-1: 91.6; STAT1 inh: 9.2; STAT3 act-1: 101.8

Results for O=C1C=CC(=O)N1N(c1ccccc1)c1ccccc1 ?
APP 5'UTR act: 12.3; STAT3 inh: 8.0; NF-kB neuron act: 1.16; STAT1 act-1: 96.4; STAT1 inh: 4.0; STAT3 act-1: 94.0

Results for CCN(CC)CCCN(C(=O)c1cccs1)c1nc(-c2ccc(OC)cc2)cs1 ?
APP 5'UTR act: 4.6; STAT3 inh: 0.4; NF-kB neuron act: 0.89; STAT1 act-1: 105.1; STAT1 inh: -5.6; STAT3 act-1: 102.2

How did Clc1ccc(/C=C\c2nccc3c2[nH]c2ccccc23)cc1 do in these assays?
APP 5'UTR act: -4.5; STAT3 inh: -58.7; NF-kB neuron act: 1.45; STAT1 act-1: 102.6; STAT1 inh: -3.9; STAT3 act-1: 148.4*; STAT3 act-2: 144.7*; NFkB act 2: 107.9; STAT1 act-2: 100.3

What do the screens show for `COc1ccc(CC(=O)Nc2nnc(C(C)C)s2)cc1`?
APP 5'UTR act: 16.5; STAT3 inh: 4.9; NF-kB neuron act: 1.38; STAT1 act-1: 102.2; STAT1 inh: -3.8; STAT3 act-1: 100.3

How did C#CCn1c(=NC(=O)c2cccs2)sc2cccc(OC)c21 do in these assays?
APP 5'UTR act: 15.6; STAT3 inh: -22.2; NF-kB neuron act: 1.36; STAT1 act-1: 121.7; STAT1 inh: -24.0; STAT3 act-1: 122.2

How did O=C(/C(=C(\[O-])c1ccccc1)[n+]1ccc2ccccc2c1)c1ccc(Cl)cc1 do in these assays?
APP 5'UTR act: 8.7; STAT3 inh: -52.6; NF-kB neuron act: 0.72; STAT1 act-1: 97.7; STAT1 inh: 2.6; STAT3 act-1: 151.7*; STAT3 act-2: 155.8*; NFkB act 2: 109.8; STAT1 act-2: 105.5

Results for CSc1nnc(C)c(=O)n1COC(=O)c1ccc(S(=O)(=O)N2CCCC2)cc1 ?
APP 5'UTR act: 4.2; STAT3 inh: -2.1; NF-kB neuron act: 1.07; STAT1 act-1: 100.1; STAT1 inh: -0.1; STAT3 act-1: 106.9

Results for COc1cc(OC)cc(-c2nc3ccccc3s2)c1 ?
APP 5'UTR act: 65.3; STAT3 inh: -123.8; NF-kB neuron act: 2.12; STAT1 act-1: 123.5; STAT1 inh: -26.1; STAT3 act-1: 203.0*; STAT3 act-2: 179.8*; NFkB act 2: 127.1*; STAT1 act-2: 138.7*

What do the screens show for `Cc1ccc(S(=O)(=O)NC(=O)CSc2nc3ccccc3s2)cc1`?
APP 5'UTR act: 1.5; STAT3 inh: -45.4; NF-kB neuron act: 1.09; STAT1 act-1: 103.8; STAT1 inh: -4.3; STAT3 act-1: 141.1*; STAT3 act-2: 124.5; NFkB act 2: 100.3; STAT1 act-2: 99.8

How did COCCCN1C(=O)/C(=C\c2cccs2)C(C(=O)OC)=C1C do in these assays?
APP 5'UTR act: -15.8; STAT3 inh: 17.2; NF-kB neuron act: 1.42; STAT1 act-1: 99.1; STAT1 inh: -0.1; STAT3 act-1: 87.2

Results for CCC(=O)N=c1sc2cc(F)cc(F)c2n1C ?
APP 5'UTR act: 1.9; STAT3 inh: -44.1; STAT1 act-1: 104.8; STAT1 inh: -5.3; STAT3 act-1: 140.1*; STAT3 act-2: 125.3; NFkB act 2: 108.3; STAT1 act-2: 139.2*

How did O=C(Nc1nnc(-c2ccccc2Cl)o1)c1nc2ccccc2s1 do in these assays?
APP 5'UTR act: 10.0; STAT3 inh: -59.6; NF-kB neuron act: 1.06; STAT1 act-1: 111.1; STAT1 inh: -12.2; STAT3 act-1: 159.1*; STAT3 act-2: 139.6*; NFkB act 2: 97.9; STAT1 act-2: 101.0

What do the screens show for `COc1ccc(OC)c(Nc2nc3nonc3nc2N2CCCCC2)c1`?
APP 5'UTR act: -9.1; STAT3 inh: -72.4; NF-kB neuron act: 1.05; STAT1 act-1: 96.2; STAT1 inh: 4.2; STAT3 act-1: 163.2*; STAT3 act-2: 99.2; NFkB act 2: 111.6; STAT1 act-2: 113.0

How did O=C(Nc1nccs1)c1c(O)c2cccc3c2n(c1=O)CCC3 do in these assays?
APP 5'UTR act: 3.8; STAT3 inh: -62.7; NF-kB neuron act: 1.03; STAT1 act-1: 93.9; STAT1 inh: 5.3; STAT3 act-1: 153.6*; STAT3 act-2: 167.4*; NFkB act 2: 98.8; STAT1 act-2: 98.2

What do the screens show for `CC(=O)Nc1ccc(NC(=O)c2ccc(CSc3ccccc3)o2)cc1`?
APP 5'UTR act: 28.1; STAT3 inh: -45.2; NF-kB neuron act: 0.98; STAT1 act-1: 98.7; STAT1 inh: 1.3; STAT3 act-1: 144.3*; STAT3 act-2: 113.1; NFkB act 2: 105.4; STAT1 act-2: 107.3

What do the screens show for `CCOC(=O)Cn1c(=O)c(-c2ccccc2NCc2ccccc2)nc2ccccc21`?
APP 5'UTR act: 9.2; STAT3 inh: -38.6; STAT1 act-1: 98.3; STAT1 inh: 1.9; STAT3 act-1: 136.0*; STAT3 act-2: 126.9; NFkB act 2: 98.5; STAT1 act-2: 94.9

How did COc1cc2c(cc1NC(=O)C(C)OC(=O)C1CC(=O)N(Cc3ccco3)C1)oc1ccccc12 (stereo not drawn) do in these assays?
APP 5'UTR act: 51.2; STAT3 inh: -65.1; NF-kB neuron act: 1.82; STAT1 act-1: 123.6; STAT1 inh: -25.6; STAT3 act-1: 154.4*; STAT3 act-2: 146.6*; NFkB act 2: 117.9; STAT1 act-2: 122.3*

How did COc1cccc(C(=O)O/N=C(\N)c2ccncc2)c1OC do in these assays?
APP 5'UTR act: 32.1; STAT3 inh: -1.2; NF-kB neuron act: 1.76; STAT1 act-1: 114.5; STAT1 inh: -16.3; STAT3 act-1: 100.2

Screens deposited in PubChem BioAssay by several laboratories.
